Screening results: PubChem, Broad Institute
Hits are enriched below; roughly 2.7% of the tested compounds scored in any of these assays.
E-sel inducer = E-selectin induction in HUVECs, primary screen, imaging, HUVEC, immunofluorescence imaging, single point; P16581; normalized: neutral wells 0, TNF-alpha wells 100; activation, % at 7.58 µM; 260,000 tested, 0.37% active; AID 686992, 2013;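 active = mean E-selectin-positive cell signal at least 10% of the positive control, reached in at least 60% of replicates, without over 20% cell loss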
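Read-out basis: % PE-positive cells; Test system: HUVEC primary endothelial cells; Technique: immunofluorescence imaging; Dosing: single-point compound dose.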
FGF22 binding = binders of human FGF22 protein, primary screen, FGF22 synaptogenesis inhibitor project, biophysical, thermal shift, single point | 340,000 tested, 1.5% active | AID 651658, 2012 | Fibroblast growth factor 22 (Homo sapiens), Q9HCT0 | recombinant FGF22 thermal shift, SYPRO orange fluorescence; percent of sucrose octasulfate shift, DMSO zero | activity (Tm shift, normalised), % at 9.99 µM;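 active = mean Tm shift, scaled 0 neutral to 100 positive control, at about 1.3% or above, every replicate too, limit read from the data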
Target sequence (Q9HCT0 whole entry, looked up): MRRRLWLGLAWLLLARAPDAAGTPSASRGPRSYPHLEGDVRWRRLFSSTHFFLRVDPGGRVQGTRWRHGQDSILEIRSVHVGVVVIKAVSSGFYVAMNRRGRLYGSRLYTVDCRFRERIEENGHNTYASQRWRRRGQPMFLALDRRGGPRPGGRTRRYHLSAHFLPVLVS
Env fusion inh = inhibitors of HIV-1 Env-driven cell-cell fusion, primary screen, HeLa-JRFL effector, CEM21 target cells, luciferase | 360,000 tested, 1.1% active | AID 651610, 2012 | inhibition, % at 12.3 µM;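 active = mean replicate inhibition score of at least 50 and every replicate individually at or above 50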;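 also: 0% = plate neutral controls and 100% = maraviroc near 300 nM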
S100A4 MyoIIA = inhibitors of S100A4-myosin IIA peptide binding, primary screen, biochemical, fluorescence polarization, TAMRA-MyoIIA peptide; 360,000 tested, 0.14% active; Protein S100-A4 (Homo sapiens), P26447; inhibition, % at 10.7 µM;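 active = mean inhibition of at least 70% across replicates, with every replicate also reaching that level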
Target sequence (P26447 whole entry, looked up): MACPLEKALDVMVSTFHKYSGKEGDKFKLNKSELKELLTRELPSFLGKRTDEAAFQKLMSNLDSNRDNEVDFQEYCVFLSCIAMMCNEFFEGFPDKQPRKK
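Material: S100A4 monomer (human). Medium: Calcium-containing HEPES buffer, pH 7.2. Probe or stimulus: labelled myosin peptide probe, 5 nM. Compound dosing: one concentration per compound. Timing: polarization read 5 min after assay mix addition, stable 5–60 min. Benchmarks: DMSO as neutral control, TFP as positive control.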
CFTR F508del cor = F508del CFTR correction, initial screen, CFBE line, single point; activity (quench increase), % at 7.58 µM; 350,000 tested, 0.36% active; CFBE cells, YFP halide quenching; stimulated with forskolin plus potentiator P3; % fluorescence drop versus neutral controls;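 active = mean added fluorescence quench of at least 8% versus neutral control, with both replicates also reaching 8%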;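 also: cells transiently co-express mutant CFTR-F508del with the halide-sensitive YFP; corrector assay measuring rescue of mutant channel to the surface after 24 h compound exposure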
* hit, by the source's call; · = no result given; [ ] = dose if it differs, or a comment.

SMILES	E-sel inducer	FGF22 binding	Env fusion inh	S100A4 MyoIIA	CFTR F508del cor
CCOC(=O)N1CCN(S(=O)(=O)c2ccc(C(=O)NNc3nc4c(C)cccc4s3)cc2)CC1	3	0	60*	-4	5
CS(=O)(=O)c1ccccc1C(=O)N(CCc1ccccc1)Cc1ccccc1	12	0	·	-7	-1
COCC(=O)N1CC2(CCN(Cc3ccccc3)CC2)c2c([nH]c3cc(OC)ccc23)[C@H]1CO	1	0	·	4	13*
O=C(CCc1nnc(CCCc2ccccc2)o1)NCCN1CCOC1=O	·	43*	11	15	1
COc1ccc2c3c(n(C)c2c1)[C@H](CO)N(CC1CC1)CC31CN(C(=O)Nc2ccccc2)C1	0	0	·	·	-3
Cc1cc(NC(=S)NC(=O)c2ccco2)c2ccccc2n1	2	43*	5	-2	-3
CCC(=O)N(C)C[C@@H]1Oc2cc(C#CC3CCCCC3)ccc2S(=O)(=O)N([C@@H](C)CO)C[C@H]1C	1	0	13[16.7 µM]	-6	-2
O=C(c1cccc(S(=O)(=O)N2CCN(c3ccccc3)CC2)c1)N1CCCC(C(F)(F)F)C1 (stereo not given)	0	·	71*	14	-2
Clc1ccccc1C1=Nn2c(nnc2-c2ccncc2)SC1	·	·	92*	·	·
CCN1C(=NCCc2ccccn2)N[C@@H](c2cccc(C(F)(F)F)c2)C(C(=O)OC)=C1C	·	0	-9	3	0
Cc1nc(SCC(=O)c2cc3ccccc3oc2=O)c(C#N)c(-c2cccs2)c1C(=O)Nc1ccccc1	-3	43*	12	-4	-3
CC(C)CN(CCCNC(=O)CN1C(=O)CSc2ccc(S(=O)(=O)N3CCOCC3)cc21)CC(C)C	-3	·	7	-3	10*
O=C(c1ccccc1F)N1CC[C@@H]2[C@H]1c1cc(Br)ccc1N[C@@H]2CO	0	0	·	-1	6
C[C@H]1CN([C@@H](C)CO)C(=O)c2cc(NC(=O)Cn3cnnn3)ccc2O[C@@H]1CN(C)S(=O)(=O)c1ccccc1	2	0	-8[16.7 µM]	-1	-3
C[C@@H]1CN([C@H](C)CO)C(=O)c2cccc(NC(=O)c3ccncc3)c2O[C@H]1CN(C)S(=O)(=O)c1ccccc1	32*	0	-16[16.7 µM]	1	1
COc1ccc(-c2noc(CCC(=O)NCCCN3CCN(c4ccccc4F)CC3)n2)cc1	8	0	19	-7	·
Cc1cc(C)nc(Nc2nc(C(N)c3ccccc3)cs2)n1 (stereo not given)	0	0	-32	-3	0
CCc1cc2c(SCC#N)ncnc2s1	·	43*	-41	-4	-1
Cc1ccc(OC(=O)N(C)C[C@@H]2OCc3ccccc3-c3ccccc3C(=O)N([C@H](C)CO)C[C@@H]2C)cc1	0	0	·	19	-4
N=c1ccn(Cc2c(Cl)cccc2Cl)cc1	·	0	9	-3	1
COCC(=O)N(C)C[C@@H]1Oc2ncc(-c3ccc(C#N)cc3)cc2C(=O)N([C@H](C)CO)C[C@@H]1C	2	0	-14[16.7 µM]	0	-1
O=C(Nc1nc(-c2ccc3ccccc3c2)cs1)C1CCN(S(=O)(=O)c2cccs2)CC1	1	0	21	-8	7
CS(=O)(=O)N1CCN=C1SCc1ccc([N+](=O)[O-])cc1	·	43*	13	5	1
Cc1ccc2c(c1)sc(=NC(=O)c1cccs1)n2C	·	43*	-110	2	1
CNC[C@@H]1OCCCC[C@@H](C)Oc2ccc(NS(=O)(=O)c3cccs3)cc2C(=O)N([C@H](C)CO)C[C@H]1C	0	0	34[16.7 µM]	101*	0
SMILES	E-sel inducer	FGF22 binding	Env fusion inh	S100A4 MyoIIA	CFTR F508del cor
C[C@H]1CCCCO[C@H](CN(C)C(=O)Cc2ccccc2)[C@@H](C)CN([C@@H](C)CO)C(=O)c2cc(NC(=O)Cc3ccccc3)ccc2O1	0	0	-5[16.7 µM]	14	0
COCCN1CCN(Cc2nc(C3(c4ccc(C)cc4)CCCC3)no2)CC1	5	43*	-1	7	-3
C[C@H](CO)N1C[C@H](C)[C@@H](CN(C)S(=O)(=O)c2ccccc2)Oc2ncc(Br)cc2C1=O	0	0	30[16.7 µM]	-3	0
O=C(C[C@@H]1C=C[C@H](NC(=O)c2ccc(F)cc2)[C@@H](CO)O1)NCCc1ccccc1	0	0	9[16.7 µM]	-4	2
Cc1ccc(S(=O)(=O)Nc2ccc3c(c2)CC(=O)N([C@@H](C)CO)C[C@@H](C)[C@H](CN(C)C(=O)Nc2ccccc2)O3)cc1	·	0	-17[16.7 µM]	-2	-2
C[C@H](CO)N1C[C@H](C)[C@H](CN(C)C)Oc2ccc(NS(=O)(=O)c3cn(C)cn3)cc2CC1=O	0	0	·	0	0
Cc1ccc(-c2cccc(-c3cc(=O)oc4ccc(C(C)(C)C)cc34)c2)cc1	·	0	12	-2	8.7*
O=C(C[C@H]1CC[C@@H](NS(=O)(=O)c2ccccc2)[C@H](CO)O1)N1CCN(c2ccccc2)CC1	0	·	·	2	1
CCOCCn1c(SCc2ccccc2)nc2c1c(=O)[nH]c(=O)n2C	·	0	-14	-3	-6
O=C(CC1C(=O)NCCN1Cc1cccc(Oc2ccccc2)c1)NCCc1ccccn1 (stereo not given)	4	0	5	2	4
C[C@@H]1CN([C@H](C)CO)C(=O)c2cc(NS(=O)(=O)c3cn(C)cn3)ccc2O[C@@H]1CN(C)C(=O)Nc1ccc2c(c1)OCO2	62*	0	·	-21	-1
CO[C@@H]1CN(C)C(=O)c2cc(NC(=O)CC(F)(F)F)ccc2OC[C@H](C)N(C(C)=O)C[C@H]1C	1	·	·	-24	2
Cc1ccc(CN2CC(C(=O)Nc3ccc(S(=O)(=O)N4CCCCC4)cc3)CC2=O)cc1 (stereo not given)	·	0	19	1	-3
O=C(N/N=C/c1sc(N2CCOCC2)nc1-c1ccccc1)c1cccc(S(=O)(=O)N2CCCC2)c1	1	1	56*	-11	1
